Data on 8 molecules can be found in article PMC12533025 (Scientific Reports, 2025).

One data set deals with male Wistar mice. Put plainly: Warm-water tail-flick test. Type of data set: in vivo. The conditions noted are these: for percentage of maximum possible effect (% MPE), tail flick assay: compared with the KOP agonist Nalbuphine; for acute antinociceptive agonist effect, tail flick assay: up to 30 mg/kg dose.
A further data set has as its system prolactin. Put plainly: Prolactin ELISA assay. The conditions noted are these: rat prolactin ELISA test; relative to normal level. Type of data set: in vivo, mice. Summed up:
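After dosing, blood is drawn by retro-orbital sinus bleed from isoflurane-anaesthetised mice and spun at 1000 g, 4 °C, 10 min. Plasma is diluted 1:20 and prolactin is measured by […] prolactin sandwich ELISA per kit protocol. Values are in ng/mL. Groups are compared with control by one-way ANOVA and Dunnett post-hoc test (p < 0.05).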
(In general: ELISA stands for enzyme-linked immunosorbent assay.)

For data set [1] the following is noted: cited from earlier work.
For data set [2] the following is noted: clinical trials; cited from earlier work.
For data set [3], the target named is KOP. Particulars: [35S]GTP-γ-S assay; cited from earlier work. (In general: Binding of GTPγS marks nucleotide exchange on a G protein.)
Data set [4] concerns the target T1, KOP (Mus musculus, UniProt P33534). Put plainly: [35S]-GTPγS stimulated binding functional assay, KOP. The conditions noted are these: for agonism in the [35S]-GTPγS functional assay: KOP and MOP functional assay. Type of data set: biochemical. The method in brief:
(§1)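 Membranes come from CHO cells expressing cloned mouse opioid receptors. Membrane protein (10 µg) is incubated with test compound (5µM), […] and 0.1nM [35S]-GTPγS in 50mM Tris, 3mM MgCl2, 0.2mM EDTA, pH 7.7, for 2 h at room temperature. Non-specific binding is defined with 20µM unlabelled GTPγS. Full-agonist references at 5µM are DAMGO (MOP) and salvinorin A (KOP).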

The target of data set [5] is T1, KOP. Put plainly: Radioligand competitive binding assay, KOP. Particulars: KOP versus MOP binding.
The target in data set [6] is T2, MOP (Mus musculus, UniProt P42866). Put plainly: [35S]-GTPγS stimulated binding functional assay, MOP. Type of data set: biochemical. Summed up: as §1
Data set [7] deals with T2, MOP. Put plainly: Radioligand competitive binding assay, MOP. Particulars: MOP over KOP.

For the molecule `CC(C)[C@@H](CN1CCc2ccccc2C1)NC(=O)c1cccc(-c2cccnc2)c1` [(S)-10j, (S)-N-(1-(3,4-dihydroisoquinolin-2(1H)-yl)-3-methylbutan-2-yl)-3-(pyridin-3-yl)benzamide], in the data set on male Wistar mice, the “percentage of maximum possible effect (% MPE), tail flick assay” value (“percentage … (% MPE), tail flick assay” below) is “comparable to that of the KOP agonist Nalbuphine”. In the data set on prolactin, the blood prolactin levels result is recorded as “double”.

With `CC(C)[C@@H](CN1CC[C@@](C)(c2cccc(O)c2)[C@@H](C)C1)NC(=O)[C@H]1Cc2ccc(O)cc2CN1` [JDTic], the “blood–brain barrier penetration” value in data set [1] is on record as “low blood–brain barrier penetration”. Besides, the “adverse effects (NSVT)” value in data set [2] was “non-sustained ventricular tachycardia (NSVT)”. On KOP [3], the Ki is 6 pM, the µ/ĸ ratio is 570 and the δ/ĸ ratio was greater than 16600.

Consider `CC(C)[C@@H](CN1CCc2ccccc2C1)NC(=O)c1cccc(-c2cccc(O)c2)c1` [(S)-10h, (S)-N-(1-(3,4-dihydroisoquinolin-2(1H)-yl)-3-methylbutan-2-yl)-3′-hydroxy-[1,1′-biphenyl]-3-carboxamide], for which, in the data set with male Wistar mice, the “acute antinociceptive agonist effect, tail flick assay” value (“acute antinociceptive agonist effect” below) is reported as “failed to show any significant agonist effect”. The “functional character at KOP/MOP” value on KOP [4] (KOP and MOP) is “non-selective KOP/MOP antagonist”. In addition, the “agonism in the [35S]-GTPγS functional assay” value on KOP [4] was “failed to produce any agonism”.

As to `CC(C)[C@H](CN1CCc2ccccc2C1)NC(=O)Cc1c[nH]c2ccccc12` [(R)-10c, (R)-N-(1-(3,4-dihydroisoquinolin-2(1H)-yl)-3-methylbutan-2-yl)-2-(1H-indol-3-yl)acetamide], the “acute antinociceptive agonist effect” value in the data set with male Wistar mice is recorded as “failed to show any significant agonist effect”.

With `CC(C)Cc1ccc([C@@H](C)C(=O)NC(CN2CCc3ccccc3C2)C(C)C)cc1` (stereo partly drawn) [(R)-10d], the “percentage … (% MPE), tail flick assay” value with male Wistar mice is recorded as “comparable to that of the KOP agonist Nalbuphine”. The blood prolactin levels entry in the data set on prolactin was “double”. Further, at KOP [5], the KOP selectivity result is given as “most selective”.

On MOP [6], `Cc1c(CC(=O)N[C@@H](CN2CCc3ccccc3C2)C(C)C)cccc1[N+](=O)[O-]` [(R)-10m, (R)-N-(1-(3,4-dihydroisoquinolin-2(1H)-yl)-3-methylbutan-2-yl)-2-(2-methyl-3-nitrophenyl)acetamide] yielded an EC50 of 94.5 nM and an IC50 of 94.5 nM. In addition, the “latency in the tail-flick animal model” value with male Wistar mice (compared with positive control Nalbuphine) is recorded as “comparable latency to the positive control, Nalbuphine”. In addition, the “percentage … (% MPE), tail flick assay” value with male Wistar mice is “comparable to that of the KOP agonist Nalbuphine”. Further, at KOP [4], the concentration giving a half-maximal response (EC50) was found to be 666 nM. Moreover, the MOP selectivity at MOP [7] is 23 fold. Besides, in the data set on prolactin, the blood prolactin levels entry is given as “double”.

Take `Cc1cc(C)cc([C@@H]2CCCN2Cc2ccc(Oc3ccc(C(N)=O)cc3F)cc2)c1` [Aticaprant]: the “adverse effects (NSVT)” value in [2] is recorded as “devoid of the NSVT effect”.

As to `CC(C)[C@@H](CN1CCc2ccccc2C1)NC(=O)c1cccc(-c2cccc(C#N)c2)c1` [(S)-10i, (S)-3′-cyano-N-(1-(3,4-dihydroisoquinolin-2(1H)-yl)-3-methylbutan-2-yl)-[1,1′-biphenyl]-3-carboxamide], the “acute antinociceptive agonist effect” value with male Wistar mice is given as “failed to show any significant agonist effect”. For the same molecule, the “agonism in the [35S]-GTPγS functional assay” value on KOP [4] is given as “failed to produce any agonism”.

The term Ki denotes the equilibrium dissociation constant of an inhibitor or competing ligand from its target. Broadly, the EC50 is the concentration needed to bring the measured effect to its halfway point. For orientation: IC50 means the concentration that gives 50% inhibition. Read a low IC50 as greater potency in that assay.
